pIC50: −log10 of the molar value. The source made the active and inactive calls. The calls are words filed in the database; no cut-off is given here.
Key:
[1] = Effect on iron-induced hydroxyl radical generation assessed as increase in PBN-OH radical spin adduct concentration at 600 uM; format: functional
Method in brief: (§1)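 Fenton system of 100 µM FeSO4, 200 µM H2O2 and 35 mM PBN spin trap. Compound added 2 min before H2O2. EPR spectrum recorded at room temperature in a quartz flat cell. PBN-OH spin adduct level estimated from peak intensity of the middle field doublet and expressed as percent of control. Mean ± SEM, n = 3.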

[2] = Iron chelating activity by ferrozine method; format: functional
Method in brief: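 Competition with ferrozine for Fe(II) in 5% ammonium acetate buffer, pH 6.9. Compound (100–600 µM, duplicate) preincubated 30 min with 15 µM FeSO4, then 60 µM ferrozine added for 1 h at ambient temperature. Absorbance read at 562 nm with blank subtracted. Chelating effect % = [1 − sample/control] × 100. n = 3 in duplicate.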

Brain [3] = experiment: Inhibition of iron/ascorbate-induced lipid peroxidation in Sprague-Dawley rat brain mitochondrial membrane homogenate at 100 uM; format: functional, tissue-based
Method in brief: (§2)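 Crude mitochondrial fraction from brains of male Sprague-Dawley rats (250–300 g). Assay in 25 mM Tris-HCl pH 7.5 with 25 µM ascorbate, 40 µg protein, 1.5 µM FeSO4 and compound (10–750 µM). Shaken 2 h at ambient temperature, then TCA stop and TBA at 95 °C for 30 min. Read at 532 nm, blank subtracted, percent of control. n = 3 in duplicate.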

[4] = Effect on iron-induced hydroxyl radical generation assessed as reduction in EPR signals; format: functional; method in brief: as §1
[5] = Effect on iron-induced hydroxyl radical generation assessed as reduction in EPR signals relative to control; format: functional; set-up: scale not given: the % may be the effect or the level left; method in brief: as §1
SH-SY5Y [6] = experiment: Neuroprotective activity against hydrogen persoxide-induced cell death in human SH-SY5Y cells upto 10 uM by MTT assay; format: ADME, cell-based
Method in brief: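 SH-SY5Y cells seeded at 0.5 × 10^4 per well in MEM/F-12 with 10% FCS and allowed to attach for 24 h. Compound added immediately before 80 µM H2O2, then 24 h at 37 °C. MTT for 2 h, then SDS/HCl lysis for 24 h, read at 570/650 nm. Viability expressed as percent of cells not treated with H2O2. n = 7 over two experiments.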

Brain [7] = experiment: Inhibition of iron/ascorbate-induced lipid peroxidation in Sprague-Dawley rat brain mitochondrial membrane homogenate; format: functional, tissue-based; method in brief: as §2
[8] = Effect on iron-induced hydroxyl radical generation assessed as reduction in EPR signals at 300 uM relative to control; format: functional; set-up: scale not given: the % may be the effect or the level left; method in brief: as §1
SH-SY5Y [9] = experiment: Neuroprotective activity against hydrogen persoxide-induced cell death in human SH-SY5Y cells assessed as cell viability at 1 uM by MTT assay relative to control; format: cell-based; conditions: read-out: Activity
Method in brief: (§3)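 SH-SY5Y cells grown in 1:1 Eagle MEM/Ham's F-12 with 10% FCS, 37 °C, 5% CO2; seeded 0.5 × 10^4 cells/well, attached 24 h. Compounds or vehicle added just before 80 µM H2O2. After 24 h at 37 °C, MTT added for 2 h, then SDS/HCl for a further 24 h; absorbance read at 570/650 nm. Viability expressed as percent of cells not treated with H2O2.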

SH-SY5Y [10] = experiment: Neuroprotective activity against hydrogen persoxide-induced cell death in human SH-SY5Y cells assessed as cell viability at 10 uM by MTT assay relative to control; format: cell-based; conditions: read-out: Activity; method in brief: as §3
Brain [11] = experiment: Inhibition of iron/ascorbate-induced lipid peroxidation in Sprague-Dawley rat brain mitochondrial membrane homogenate at 15 uM; format: functional, tissue-based; method in brief: as §2

| pIC50 [2] | pIC50 [4] | pIC50 (Brain [7]) | SMILES | Activity [1] | Activity (Brain [3]) | Activity [5] | Activity (SH-SY5Y [6]) | Activity ([8]; 600 uM, in the assay text read “at 600 uM” for “at 300 uM”) | viability at 1 µM (SH-SY5Y [9]) | viability at 10 µM (SH-SY5Y [10]) | Activity (Brain [11]) | Activity ([8]; 300 uM) |
| --- | --- | --- | --- | --- | --- | --- | --- | --- | --- | --- | --- | --- |
| 3.44 | – | – | CC[C@H](C)[C@H](NC(=O)[C@H](CO)NC(=O)[C@@H](NC(=O)[C@@H]1CCCN1C(=O)[C@H](C)NC(=O)[C@@H](N)CC(=O)NO)C(C)C)C(=O)N1CCC[C@H]1C(=O)N[C@@H](CCC(N)=O)C(=O)O | inactive | inactive | – | – | – | – | – | – | – |
| 3.77 | 3.82 | 3.47 | CC[C@H](C)[C@H](NC(=O)[C@H](CO)NC(=O)[C@@H](NC(=O)[C@@H]1CCCN1C(=O)[C@H](C)NC(=O)[C@@H](N)CC(=O)NO)C(C)C)C(=O)N1CCC[C@H]1C(=O)N[C@@H](CCC(N)=O)C(=O)NO | – | inactive | 28% | Non-toxic | 28% | – | – | – | – |
| 3.44 | – | – | CC[C@H](C)[C@H](NC(=O)[C@H](CO)NC(=O)[C@@H](NC(=O)[C@@H]1CCCN1C(=O)[C@H](C)NC(=O)[C@@H](N)CC(N)=O)C(C)C)C(=O)N1CCC[C@H]1C(=O)N[C@@H](CCC(N)=O)C(=O)NO | inactive | inactive | – | – | – | – | – | – | – |

| SMILES | pIC50 [2] | pIC50 [4] | pIC50 (Brain [7]) | Activity [1] | Activity (Brain [3]) | Activity [5] | Activity (SH-SY5Y [6]) | Activity ([8]; 600 uM, in the assay text read “at 600 uM” for “at 300 uM”) | viability at 1 µM (SH-SY5Y [9]) | viability at 10 µM (SH-SY5Y [10]) | Activity (Brain [11]) | Activity ([8]; 300 uM) |
| --- | --- | --- | --- | --- | --- | --- | --- | --- | --- | --- | --- | --- |
| CC(=O)N(O)CCCCCNC(=O)CCC(=O)N(O)CCCCCNC(=O)CCC(=O)N(O)CCCCCN [DEFEROXAMINE] | 5.00 | – | – | – | – | – | – | – | 76% | 76% | Active | 12% |
